From ChEMBL document CHEMBL1126705, “16 beta-([18F]fluoro)estrogens: systematic investigation of a new series of fluorine-18-labeled estrogens as potential imaging agents for estrogen-receptor-positive breast tumors” (J Med Chem, 1993)

Key:
Rattus norvegicus [1] = experiment: Tested in vivo for the biodistribution in blood of female rat at 1 hour after intravenous dose of 50 microCi of drug in 10%ethanol saline; assay type: ADME, organism-based
Outline: (§1)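 Ether-anesthetized 25-day-old female Sprague-Dawley rats (~40–53 g) got the [18F] tracer in 10% ethanol saline via femoral vein. Rats were decapitated at 1 or 3 h, and blood and organs were weighed and gamma-counted. Values are % injected dose/g as mean ± SD, n = 5 per time point.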

Rattus norvegicus [2] = experiment: Tested in vivo for the biodistribution in rat uterus/muscle after 3 hours following an intravenous dose of 50 microCi of drug in 10%ethanol saline; assay type: ADME, organism-based, Muscle tissue
Outline: (§2)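 Female Sprague-Dawley rats, 25 days old (~40–53 g), ether-anesthetized, given the 18F-labeled estrogen iv via femoral vein in 10% ethanol saline. […] Others were sacrificed by decapitation at 1 or 3 h. Blood and organs were excised, weighed and gamma counted as % injected dose/g, mean ± SD, typically n = 5 (4–6).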

Rattus norvegicus [3] = experiment: Tested in vivo for the biodistribution in rat liver at 1 hour after intravenous dose of 50 microCi of the drug and 15 u g of estradiol; assay type: ADME, organism-based
Outline: (§3)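 Immature (25-day-old) female Sprague-Dawley rats, ether-anesthetized, given the fluorine-18-labeled estrogen by femoral vein injection in 10% ethanol saline. […] Other groups were killed by decapitation at 1 or 3 h. Blood and organs were weighed and gamma-counted. Data are % injected dose/g, mean ± SD, typically n = 5 per group.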

[4] = Partition coefficient (logP); assay type: physicochemical; details: octanol/water
Outline: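 Octanol/water log P estimated from log k'w measured by reversed-phase HPLC (Minick method) on a C8 silica column.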

Rattus norvegicus [5] = experiment: Tested in vivo for the biodistribution in rat thymus at 1 hour after intravenous dose of 50 microCi of the drug and 15 ug of estradiol; assay type: ADME, organism-based; outline: as §3
Rattus norvegicus [6] = experiment: Tested in vivo for the biodistribution in rat thymus after 3 hours following an intravenous dose of 50 microCi of drug in 10%ethanol saline; assay type: ADME, organism-based; outline: as §3
Rattus norvegicus [7] = experiment: Tested in vivo for the biodistribution in rat muscle at 1 hour after intravenous dose of 50 microCi of drug in 10%ethanol saline; assay type: ADME, organism-based, Muscle tissue; outline: as §3
Rattus norvegicus [8] = experiment: Tested in vivo for the biodistribution in rat muscle at 1 hour after intravenous dose of 50 microCi of the drug and 15 ug of estradiol; assay type: ADME, organism-based, Muscle tissue; outline: as §3
Rattus norvegicus [9] = experiment: Tested in vivo for the biodistribution in rat bone at 1 hour after intravenous dose of 50 microCi of drug in 10%ethanol saline; assay type: ADME, organism-based, Bone element; outline: as §1
Rattus norvegicus [10] = experiment: Tested in vivo for the biodistribution in rat ovaries at 1 hour after intravenous dose of 50 microCi of drug in 10%ethanol saline; assay type: ADME, organism-based, Female gonad; outline: as §3
Rattus norvegicus [11] = experiment: Tested in vivo for the biodistribution in rat uterus/blood after 3 hours following an intravenous dose of 50 microCi of drug in 10%ethanol saline; assay type: ADME, organism-based; outline: as §2
Rattus norvegicus [12] = experiment: Tested in vivo for the biodistribution in blood of female rat after 3 hours following an intravenous dose of 50 microCi of drug in 10%ethanol saline; assay type: ADME, organism-based; outline: as §1
Rattus norvegicus [13] = experiment: Tested in vivo for the biodistribution in rat ovaries after 3 hours following an intravenous dose of 50 microCi of drug in 10%ethanol saline; assay type: ADME, organism-based, Female gonad; outline: as §3
Rattus norvegicus [14] = experiment: Tested in vivo for the biodistribution in rat thymus at 1 hour after intravenous dose of 50 microCi of drug in 10%ethanol saline; assay type: ADME, organism-based; outline: as §3
Rattus norvegicus [15] = experiment: Tested in vivo for the biodistribution in rat kidney at 1 hour after intravenous dose of 50 microCi of the drug and 15 u g of estradiol; assay type: ADME, organism-based; outline: as §3
Rattus norvegicus [16] = experiment: Tested in vivo for the biodistribution in rat fat at 1 hour after intravenous dose of 50 microCi of drug in 10%ethanol saline; assay type: ADME, organism-based, Adipose tissue; outline: as §1
Rattus norvegicus [17] = experiment: Tested in vivo for the biodistribution in rat uterus/blood at 1 hour after intravenous dose of 50 microCi of drug in 10%ethanol saline; assay type: ADME, organism-based; outline: as §2
Rattus norvegicus [18] = experiment: Tested in vivo for the biodistribution in blood of female rat at 1 hour after intravenous dose of 50 microCi of the drug and 15 u g of estradiol; assay type: ADME, organism-based
Rattus norvegicus [19] = experiment: Tested in vivo for the biodistribution in rat kidney at 1 hour after intravenous dose of 50 microCi of drug in 10%ethanol saline; assay type: ADME, organism-based; outline: as §1
Rattus norvegicus [20] = experiment: Tested in vivo for the biodistribution in rat uterus at 1 hour after intravenous dose of 50 microCi of the drug and 15 ug of estradiol; assay type: ADME, organism-based; outline: as §2
Rattus norvegicus [21] = experiment: Tested in vivo for the biodistribution in rat muscle after 3 hours following an intravenous dose of 50 microCi of drug in 10%ethanol saline; assay type: ADME, organism-based, Muscle tissue; outline: as §3
Rattus norvegicus [22] = experiment: Tested in vivo for the biodistribution in rat bone after 3 hours following an intravenous dose of 50 microCi of drug in 10%ethanol saline; assay type: ADME, organism-based, Bone element; outline: as §1
Rattus norvegicus [23] = experiment: Tested in vivo for the biodistribution in rat liver at 1 hour after intravenous dose of 50 microCi of drug in 10%ethanol saline; assay type: ADME, organism-based; outline: as §3
Rattus norvegicus [24] = experiment: Tested in vivo for the biodistribution in rat kidney after 3 hours following an intravenous dose of 50 microCi of drug in 10%ethanol saline; assay type: ADME, organism-based; outline: as §1
Rattus norvegicus [25] = experiment: Tested in vivo for the biodistribution in rat liver after 3 hours following an intravenous dose of 50 microCi of drug in 10%ethanol saline; assay type: ADME, organism-based; outline: as §3
[26] = biological target: T1, Sex hormone-binding globulin (Homo sapiens) (UniProt P04278); experiment: Relative binding affinity against sex steroid binding protein (SBP)
T1 sequence (whole entry): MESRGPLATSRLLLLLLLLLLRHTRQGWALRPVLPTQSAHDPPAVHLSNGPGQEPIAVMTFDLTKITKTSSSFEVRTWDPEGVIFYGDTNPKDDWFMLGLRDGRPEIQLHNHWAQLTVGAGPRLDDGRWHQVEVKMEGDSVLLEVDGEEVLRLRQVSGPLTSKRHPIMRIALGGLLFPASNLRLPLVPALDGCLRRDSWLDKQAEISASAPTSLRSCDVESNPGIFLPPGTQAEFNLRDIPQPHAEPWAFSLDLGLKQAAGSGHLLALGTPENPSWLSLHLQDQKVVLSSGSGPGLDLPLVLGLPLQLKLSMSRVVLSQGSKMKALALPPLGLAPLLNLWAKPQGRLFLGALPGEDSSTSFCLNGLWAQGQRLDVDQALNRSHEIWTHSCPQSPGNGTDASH

Rattus norvegicus [27] = experiment: Tested in vivo for the biodistribution in rat bone at 1 hour after intravenous dose of 50 microCi of the drug and 15 ug of estradiol; assay type: ADME, organism-based, Bone element
[28] = biological target: T2, Estrogen receptor (Rattus norvegicus) (UniProt P06211+Q62986)
Rattus norvegicus [29] = experiment: Tested in vivo for the biodistribution in rat uterus/muscle at 1 hour after intravenous dose of 50 microCi of the drug and 15 ug of estradiol; assay type: ADME, organism-based, Muscle tissue; outline: as §2
Rattus norvegicus [30] = experiment: Tested in vivo for the biodistribution in rat fat after 3 hours following an intravenous dose of 50 microCi of drug in 10%ethanol saline; assay type: ADME, organism-based, Adipose tissue; outline: as §1
[31] = biological target: T2, Estrogen receptor (Rattus norvegicus); remark: listed apart in the source
Rattus norvegicus [32] = experiment: Tested in vivo for the biodistribution in rat fat at 1 hour after intravenous dose of 50 microCi of the drug and 15 ug of estradiol; assay type: ADME, organism-based, Adipose tissue
Rattus norvegicus [33] = experiment: Tested in vivo for the biodistribution in rat uterus at 1 hour after intravenous dose of 50 microCi of drug in 10%ethanol saline; assay type: ADME, organism-based; outline: as §2
Rattus norvegicus [34] = experiment: Tested in vivo for the biodistribution in rat ovaries at 1 hour after intravenous dose of 50 microCi of the drug and 15 ug of estradiol; assay type: ADME, organism-based, Female gonad; outline: as §3
Rattus norvegicus [35] = experiment: Tested in vivo for the biodistribution in rat uterus/muscle at 1 hour after intravenous dose of 50 microCi of drug in 10%ethanol saline; assay type: ADME, organism-based, Muscle tissue; outline: as §2
Rattus norvegicus [36] = experiment: Tested in vivo for the biodistribution in rat uterus after 3 hours following an intravenous dose of 50 microCi of drug in 10%ethanol saline; assay type: ADME, organism-based; outline: as §3
Rattus norvegicus [37] = experiment: Tested in vivo for the biodistribution in rat uterus/blood at 1 hour after intravenous dose of 50 microCi of the drug and 15 ug of estradiol; assay type: ADME, organism-based; outline: as §2
[38] = biological target: T3, Alpha-fetoprotein (Rattus norvegicus) (UniProt P02773); experiment: Relative binding affinity for Alphafetoprotein
T3 sequence (whole entry): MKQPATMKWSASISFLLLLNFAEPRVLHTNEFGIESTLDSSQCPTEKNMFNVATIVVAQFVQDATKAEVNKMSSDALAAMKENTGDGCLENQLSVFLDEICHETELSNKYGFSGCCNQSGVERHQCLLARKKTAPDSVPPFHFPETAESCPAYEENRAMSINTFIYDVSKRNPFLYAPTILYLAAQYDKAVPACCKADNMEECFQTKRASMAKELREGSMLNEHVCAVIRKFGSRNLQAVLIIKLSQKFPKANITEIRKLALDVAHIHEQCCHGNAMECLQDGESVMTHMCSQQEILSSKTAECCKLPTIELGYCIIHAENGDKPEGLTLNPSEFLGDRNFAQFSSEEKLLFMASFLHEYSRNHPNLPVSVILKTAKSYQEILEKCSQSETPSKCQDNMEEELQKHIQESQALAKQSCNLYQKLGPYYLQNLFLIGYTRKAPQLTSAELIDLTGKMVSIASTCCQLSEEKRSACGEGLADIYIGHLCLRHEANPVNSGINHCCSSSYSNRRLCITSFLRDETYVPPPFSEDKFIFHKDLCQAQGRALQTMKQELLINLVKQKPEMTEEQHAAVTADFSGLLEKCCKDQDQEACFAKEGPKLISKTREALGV

Structure (SMILES) | Injected (Rattus norvegicus [1]) | Injected (Rattus norvegicus [2]) | Injected (Rattus norvegicus [3]) | logP [4] | Injected (Rattus norvegicus [5]) | Injected (Rattus norvegicus [6]) | Injected (Rattus norvegicus [7]) | Injected (Rattus norvegicus [8]) | Injected (Rattus norvegicus [9]) | Injected (Rattus norvegicus [10]) | Injected (Rattus norvegicus [11]) | Injected (Rattus norvegicus [12]) | Injected (Rattus norvegicus [13]) | Injected (Rattus norvegicus [14]) | Injected (Rattus norvegicus [15]) | Injected (Rattus norvegicus [16]) | relative binding affinity (RBA) [26] | BSI [28] | NSB [31] | relative binding affinity (RBA) [38] | also measured
C#C[C@]1(O)[C@@H](F)C[C@H]2[C@@H]3CCc4cc(O)ccc4[C@H]3[C@@H](OC)C[C@@]21C | 0.284% | 32.76% | 3.708% | 2.87 | 0.44% | 0.454% | 0.739% | 0.525% | 1.384% | 5.2% | 129.8% | 0.101% | 3.51% | 0.852% | 1.038% | 1.538% | 0.037 | 116 | 0.67 | < 0.01 | Injected (Rattus norvegicus [17]): 66.26%; Injected (Rattus norvegicus [18]): 0.38%; Injected (Rattus norvegicus [19]): 1.961%; Injected (Rattus norvegicus [20]): 2.548%; Injected (Rattus norvegicus [21]): 0.389%; Injected (Rattus norvegicus [22]): 2.007%; Injected (Rattus norvegicus [23]): 3.244%; Injected (Rattus norvegicus [24]): 0.973%; Injected (Rattus norvegicus [25]): 2.129%; Injected (Rattus norvegicus [27]): 1.477%; Injected (Rattus norvegicus [29]): 5.25%; Injected (Rattus norvegicus [30]): 0.858%; Injected (Rattus norvegicus [32]): 0.679%; Injected (Rattus norvegicus [33]): 18.26%; Injected (Rattus norvegicus [34]): 1.661%; Injected (Rattus norvegicus [35]): 24.31%; Injected (Rattus norvegicus [36]): 12.99%; Injected (Rattus norvegicus [37]): 7.52%
CCC1C[C@]2(C)[C@@H](O)CC[C@H]2[C@@H]2CCc3cc(O)ccc3[C@@H]12 (stereo partly specified) | – | – | – | 3.9 | – | – | – | – | – | – | – | – | – | – | – | – | 40.8 | 648 | 2.1 | 1.21 | –
C#C[C@]1(O)CC[C@H]2[C@@H]3CCc4cc(O)ccc4[C@H]3[C@@H](OC)C[C@@]21C [MOXESTROL] | – | – | – | 3.01 | – | – | – | – | – | – | – | – | – | – | – | – | 0.071 | 243 | 0.76 | 0.023 | –
C#C[C@]1(O)[C@@H](F)C[C@H]2[C@@H]3CCc4cc(O)ccc4[C@H]3[C@@H](CC)C[C@@]21C | 0.264% | 23.55% | 3.888% | 4.12 | 0.277% | 0.493% | 0.725% | 0.262% | 1.365% | 3.934% | 64.53% | 0.144% | 3.115% | 0.815% | 0.709% | 3.375% | 11 | 189 | 2.43 | 0.147 | Injected (Rattus norvegicus [17]): 33.61%; Injected (Rattus norvegicus [18]): 0.227%; Injected (Rattus norvegicus [19]): 1.886%; Injected (Rattus norvegicus [20]): 0.88%; Injected (Rattus norvegicus [21]): 0.382%; Injected (Rattus norvegicus [22]): 1.606%; Injected (Rattus norvegicus [23]): 4.023%; Injected (Rattus norvegicus [24]): 1.03%; Injected (Rattus norvegicus [25]): 4.003%; Injected (Rattus norvegicus [27]): 1.037%; Injected (Rattus norvegicus [29]): 3.5%; Injected (Rattus norvegicus [30]): 1.805%; Injected (Rattus norvegicus [32]): 2.174%; Injected (Rattus norvegicus [33]): 8.2%; Injected (Rattus norvegicus [34]): 1.712%; Injected (Rattus norvegicus [35]): 11.41%; Injected (Rattus norvegicus [36]): 9.09%; Injected (Rattus norvegicus [37]): 4.03%
